Source: ChEMBL document CHEMBL4732116, “Discovery of novel CA-4 analogs as dual inhibitors of tubulin polymerization and PD-1/PD-L1 interaction for cancer treatment” (Eur J Med Chem, 2021)
Active and inactive are the calls of the source. The rule behind the calls is not given here.

Tests used:
NCM460 = assay: Cytotoxicity against human NCM460 cells assessed as reduction in cell viability measured after 48 hrs by CCK8 assay; type: cell-based; conditions: NCM460, 48 h
In short: (§1)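 Cells pre-incubated 24 h at 37 °C, 5% CO2, then exposed to compounds over a concentration range in medium with 0.1% DMSO for a further 48 h at 37 °C. CCK-8 read-out as absorbance at 450 nm. IC50 taken from dose-response curves. Three independent experiments.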

[1] = Antiproliferative activity against human A549/PTX cells assessed as reduction in cell viability measured after 48 hrs by CCK8 assay; type: functional, cell-based; conditions: A549/Taxol; in short: as §1
HEK293 = assay: Cytotoxicity against HEK293 cells assessed as reduction in cell viability measured after 48 hrs by CCK8 assay; type: cell-based; conditions: Homo sapiens, HEK293, 48 h; in short: as §1
B16-F10 = assay: Antiproliferative activity against mouse B16-F10 cells assessed as reduction in cell viability measured after 48 hrs by CCK8 assay; type: functional, cell-based; conditions: B16-F10, 48 h; in short: as §1
MC-38 = assay: Antiproliferative activity against mouse MC38 cells assessed as reduction in cell viability measured after 48 hrs by CCK8 assay; type: functional, cell-based; conditions: MC-38, 48 h; in short: as §1
[2] = target: Programmed cell death protein 1/Programmed cell death 1 ligand 1 (Homo sapiens, UniProt Q9NZQ7); assay: Inhibition of PD1/PDL1 (unknown origin) protein-protein interaction measured after 15 mins by HTRF assay; type: protein-complex assay
Sequence of Programmed cell death protein 1/Programmed cell death 1 ligand 1 (Q15116 whole entry): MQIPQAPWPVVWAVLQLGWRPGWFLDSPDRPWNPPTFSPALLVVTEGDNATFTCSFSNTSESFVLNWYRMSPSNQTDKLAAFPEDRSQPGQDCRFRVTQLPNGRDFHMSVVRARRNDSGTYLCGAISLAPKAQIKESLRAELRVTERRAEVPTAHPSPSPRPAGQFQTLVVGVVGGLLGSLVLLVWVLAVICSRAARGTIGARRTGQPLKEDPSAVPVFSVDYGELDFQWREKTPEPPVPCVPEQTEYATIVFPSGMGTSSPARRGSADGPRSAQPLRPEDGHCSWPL
Sequence of Programmed cell death protein 1/Programmed cell death 1 ligand 1 (Q9NZQ7 whole entry): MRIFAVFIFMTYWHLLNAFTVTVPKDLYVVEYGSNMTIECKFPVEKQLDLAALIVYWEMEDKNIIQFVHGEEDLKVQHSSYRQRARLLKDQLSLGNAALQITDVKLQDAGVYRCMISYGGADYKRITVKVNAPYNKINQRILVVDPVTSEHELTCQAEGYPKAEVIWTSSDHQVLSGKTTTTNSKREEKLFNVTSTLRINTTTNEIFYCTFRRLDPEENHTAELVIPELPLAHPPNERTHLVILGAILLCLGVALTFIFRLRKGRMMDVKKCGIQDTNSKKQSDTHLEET

HeLa = assay: Antiproliferative activity against human HeLa cells assessed as reduction in cell viability measured after 48 hrs by CCK8 assay; type: functional, cell-based; in short: as §1
HepG2 = assay: Antiproliferative activity against human HepG2 cells assessed as reduction in cell viability measured after 48 hrs by CCK8 assay; type: functional, cell-based; conditions: HepG2, 48 h; in short: as §1
Sus scrofa = species on record: Sus scrofa; assay: (§2) Inhibition of pig brain tubulin polymerization by spectrophotometric method; type: tissue-based
In short: (§3)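 Pig brain tubulin (three assembly/disassembly cycles, phosphocellulose P11 purification) mixed with compound at various concentrations in PEM buffer (100 mM PIPES, 1 mM MgCl2, 1 mM EGTA) with 1 mM GTP, 5% glycerol; polymerization read at 340 nm, 37 °C; plateau absorbance used.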

Tubulin (Homo sapiens) = Tubulin (Homo sapiens) (UniProt P68371+Q9H4B7+P0DPH7+P68366+Q13509+Q71U36+P04350+Q3ZCM7+P07437+P68363+Q9BQE3+Q6PEY2+Q13885+Q9BVA1+Q9BUF5); assay: Disruption of microtubule network in human HepG2 cells at 5 uM measured after 24 hrs by immunofluorescence assay; type: cell-based
In short: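 HepG2 cells on glass coverslips, treated 24 h after plating for 24 h (vehicle 0.1% DMSO). Fixed 15 min in 4% formaldehyde, permeabilized 5 min in 0.2% Triton X-100, blocked 30 min in 5% BSA. Immunostained with anti-tubulin antibody, then imaged by confocal laser scanning.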

[3] = as §2; type: tissue-based, Sus scrofa; in short: as §3

| Compound | IC50 (B16-F10) | IC50 (HeLa) | IC50 (HepG2) | inhibition (Tubulin (Homo sapiens)) | IC50 [3] | IC50 (NCM460) | IC50 [1] | IC50 (HEK293) | IC50 (MC-38) | IC50 [2] | inhibition (Sus scrofa) |
| --- | --- | --- | --- | --- | --- | --- | --- | --- | --- | --- | --- |
| CC(=O)O[C@H]1C(=O)[C@@]2(C)[C@H]([C@H](OC(=O)c3ccccc3)[C@]3(O)C[C@H](OC(=O)[C@H](O)[C@@H](NC(=O)c4ccccc4)c4ccccc4)C(C)=C1C3(C)C)[C@]1(OC(C)=O)CO[C@@H]1C[C@@H]2O |  |  |  |  |  |  |  |  |  |  | inactive |
| COc1ccc(/C=C\c2cc(OC)c(OC)c(OC)c2)cc1OCc1ccc(C=O)cc1 |  |  |  | Active |  |  |  |  |  |  |  |
| COc1ccc(/C=C\c2cc(OC)c(OC)c(OC)c2)cc1OCc1ccc(CN2C[C@H](O)C[C@@H]2C(=O)O)cc1 | > 10 µM | > 10 µM | > 10 µM |  |  | > 50 µM | > 20 µM | > 50 µM | > 10 µM | > 100 µM |  |
| COc1ccc(/C=C\c2cc(OC)c(OC)c(OC)c2)cc1OCc1ccc(CN2C[C@H](O)[C@@H](F)C2)cc1 | > 10 µM | 9.2 µM | 5.3 µM |  |  | 38 µM | 19.2 µM | 29 µM | > 10 µM | 52 µM |  |
| COc1ccc(/C=C\c2cc(OC)c(OC)c(OC)c2)cc1OCc1ccc(CN2CCCC[C@@H]2C(=O)O)cc1 | > 10 µM | > 10 µM | > 10 µM |  |  | > 50 µM | > 20 µM | 42 µM | > 10 µM | > 100 µM |  |
| COc1ccc(/C=C\c2cc(OC)c(OC)c(OC)c2)cc1OCc1ccc(CN2CC[C@@H](C(=O)O)C2)cc1 | > 10 µM | 12.8 µM | 2.3 µM |  | > 200 µM | > 50 µM | > 20 µM | 27 µM | 6.3 µM | > 100 µM |  |
| COc1ccc(/C=C\c2cc(OC)c(OC)c(OC)c2)cc1OCc1ccc(CN2CCCCC2C(=O)O)cc1 (configuration not stated) | > 10 µM | 14.2 µM | 3.1 µM |  |  | > 50 µM | 10.2 µM | > 50 µM | 5.4 µM | > 100 µM |  |
| COc1ccc(/C=C\c2cc(OC)c(OC)c(OC)c2)cc1O [COMBRETASTATIN A4] | 0.05 µM | 0.06 µM | 0.59 µM |  | 4.31 µM | 12 µM | 0.62 µM | 11 µM | 0.08 µM | > 100 µM |  |
| COc1ccc(/C=C\c2cc(OC)c(OC)c(OC)c2)cc1OCc1ccc(CN2CCCC[C@H]2C(=O)O)cc1 | > 10 µM | > 10 µM | > 10 µM |  | > 200 µM | > 50 µM | > 20 µM | > 50 µM | > 10 µM | > 100 µM |  |
| COc1ccc(/C=C\c2cc(OC)c(OC)c(OC)c2)cc1OCc1ccc(CNC(C)(C)C(=O)O)cc1 | > 10 µM | > 10 µM | 6.5 µM |  |  | > 50 µM | > 20 µM | > 50 µM | > 10 µM | > 100 µM |  |
| COc1ccc(/C=C\c2cc(OC)c(OC)c(OC)c2)cc1OCc1ccc(CN2CC[C@H](O)C2)cc1 | > 10 µM | 10.5 µM | 6.6 µM |  |  | 51 µM | 5.9 µM | > 50 µM | 7.2 µM | 90 µM |  |

The next lines start with results.

| IC50 (B16-F10) | IC50 (HeLa) | IC50 (HepG2) | inhibition (Tubulin (Homo sapiens)) | IC50 [3] | Compound | IC50 (NCM460) | IC50 [1] | IC50 (HEK293) | IC50 (MC-38) | IC50 [2] | inhibition (Sus scrofa) |
| --- | --- | --- | --- | --- | --- | --- | --- | --- | --- | --- | --- |
| > 10 µM | 6.5 µM | > 10 µM |  |  | COc1ccc(/C=C\c2cc(OC)c(OC)c(OC)c2)cc1OCc1ccc(CN2CC(C(=O)O)C2)cc1 | > 50 µM | > 20 µM | > 50 µM | > 10 µM | 42 µM |  |
| 4.6 µM | 7.3 µM | 4.8 µM |  |  | COc1ccc(/C=C\c2cc(OC)c(OC)c(OC)c2)cc1OCc1ccc(CN2CCCCC2C(=O)NCCN)cc1 (configuration not stated) | > 50 µM | 2.7 µM | > 50 µM | > 10 µM | 65.7 µM |  |
| 7 µM | > 10 µM | 6.4 µM |  |  | COc1ccc(/C=C\c2cc(OC)c(OC)c(OC)c2)cc1OCc1ccc(CN2CC[C@H](C(=O)O)C2)cc1 | > 50 µM | 12 µM | > 50 µM | > 10 µM | 38.6 µM |  |
| > 10 µM | > 10 µM | 6.2 µM |  |  | COc1ccc(/C=C\c2cc(OC)c(OC)c(OC)c2)cc1OCc1ccc(CN2CC[C@@H](O)C2)cc1 | 53 µM | 8.9 µM | > 50 µM | 6.9 µM | > 100 µM |  |
| > 10 µM | 9.4 µM | 4.4 µM |  |  | COc1ccc(/C=C\c2cc(OC)c(OC)c(OC)c2)cc1OCc1ccc(CNCCN(C)C)cc1 | 35 µM | 1.6 µM | 39 µM | 1.4 µM | > 100 µM |  |
| > 10 µM | > 10 µM | > 10 µM |  |  | COc1ccc(/C=C\c2cc(OC)c(OC)c(OC)c2)cc1OCc1ccc(CN[C@H](C(=O)O)[C@H](C)O)cc1 | > 50 µM | > 20 µM | > 50 µM | > 10 µM | 58.6 µM |  |
| 4.7 µM | 2 µM | 1.1 µM |  | 202 µM | COc1ccc(/C=C\c2cc(OC)c(OC)c(OC)c2)cc1OCc1ccc(CN2CCCCC2C(=O)NCCNC(=O)OC(C)(C)C)cc1 (configuration not stated) | 28 µM | 15 µM | 48 µM | 1.9 µM | > 100 µM |  |
| 6.6 µM | 4.4 µM | 5.9 µM |  |  | COc1ccc(/C=C\c2cc(OC)c(OC)c(OC)c2)cc1OCc1ccc(CNCCO)cc1 | 39 µM | 0.8 µM | > 50 µM | 1.2 µM | 90.5 µM |  |
| 5.4 µM | > 10 µM | > 10 µM |  |  | COc1ccc(/C=C\c2cc(OC)c(OC)c(OC)c2)cc1OCc1ccc(CN[C@H](C(=O)O)[C@@H](C)O)cc1 | > 50 µM | > 20 µM | > 50 µM | > 10 µM | 50.7 µM |  |
| 2.5 µM | 6.4 µM | 6.1 µM |  | 60.7 µM | COc1ccc(/C=C\c2cc(OC)c(OC)c(OC)c2)cc1OCc1ccc(CNCCNC(C)=O)cc1 | 54 µM | 1.1 µM | > 50 µM | 1.8 µM | 44.8 µM |  |
| 6.6 µM | 7.6 µM | 2.4 µM |  |  | COc1ccc(/C=C\c2cc(OC)c(OC)c(OC)c2)cc1OCc1ccc(CO)cc1 | > 50 µM | 12 µM | 37 µM | 5.7 µM | > 100 µM |  |
